Source: PubChem (several laboratories)
Shown are actives, neighbours in structure and some others; about 1.6% of the full set was active somewhere.
NR2E3 ag-1 = agonists of human NR2E3 nuclear receptor; Q9Y5X4; CHO-S Gal4-NCOR/VP16-NR2E3 two-hybrid, luciferase; inhibition of corepressor binding, % at 3.98 µM; hit rate 0.35% among 360,000; AID 602229;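 active = inhibition above the mean of all tested compounds plus 3 SD, cut at about 70% in these data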;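 note: 0% = DMSO with NR2E3 transfected cells and 100% = cells lacking NR2E3 construct; higher means lower luciferase signal from less NR2E3 corepressor binding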
Target sequence (Q9Y5X4 whole entry, looked up, the tested form may be a part): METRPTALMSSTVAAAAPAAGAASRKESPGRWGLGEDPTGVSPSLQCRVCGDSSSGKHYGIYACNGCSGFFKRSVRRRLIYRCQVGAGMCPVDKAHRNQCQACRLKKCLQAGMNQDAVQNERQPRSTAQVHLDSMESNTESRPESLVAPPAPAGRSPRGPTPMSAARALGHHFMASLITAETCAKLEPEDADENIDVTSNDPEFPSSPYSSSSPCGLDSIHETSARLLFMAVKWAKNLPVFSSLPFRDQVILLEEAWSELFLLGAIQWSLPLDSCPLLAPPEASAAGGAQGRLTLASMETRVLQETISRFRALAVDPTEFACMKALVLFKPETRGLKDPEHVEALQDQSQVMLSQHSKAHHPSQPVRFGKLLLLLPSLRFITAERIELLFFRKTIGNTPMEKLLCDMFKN
NR2E3 ag-2 = agonists of human nuclear receptor NR2E3 | Q9Y5X4 | GST-NR2E3/biotin-RetCOR TR-FRET, 1536-well | inhibition of corepressor binding, % at 4.78 µM | hit rate 0.12% among 320,000;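 active = percent inhibition above the cutoff of mean plus 3 SD of all tested compounds, set per screening campaign, cut at about 20% in these data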;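 note: 0% = DMSO wells and 100% = biotin wells as full block of FRET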
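Format: 1536-well format; test system: GST-NR2E3 and biotin-RetCOR proteins; read-out basis: percent inhibition of TR-FRET ratio; timing: 5 h incubation at 4 °C; detection: time-resolved FRET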
PG9 Ab binder = binds the HIV-1 gp120 antibody PG9; TR-FRET gp120-PG9 antibody binding; inhibition, % at 6.7 µM; hit rate 0.43% among 360,000; AID 624416; in the data active = inhibition above about 8.5%
Rev-erbA mod = modulates human Rev-erb alpha binding to DNA; P20393; Rev-erbα–FITC-DNA binding, fluorescence polarization, 90 min; activity, % at 10 µM; hit rate 0.79% among 370,000; AID 1259318;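 active = activity above about 14%, limit read from the data; passing the limit was not always enough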;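 note: 0% = DMSO wells with 35 nM protein and 100% = DMSO wells with 750 nM protein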
PKA-R1A act = activates the PKA-R1A holoenzyme complex. activation, % at 11.4 µM. P00514+P68181. hit rate 0.083% among 340,000. AID 504707. PKA-R1A dissociation, Cy5-IP20 fluorescence polarization; scaled: DMSO 0%, 113 µM cGMP 100%;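 active = percent activation above the mean of all tested compounds plus 3 SD, cut at about 19% in these data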;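 note: higher means more PKAc released from R1A so a rise in polarization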
PKA-R2B activ = PKA-R2B complex activation; P22694+P31323; PKA-R2B holoenzyme dissociation, Cy5-IP20 fluorescence polarization; R2B truncated from residue 108, S112A mutant; 0% DMSO only, 100% 113 µM cGMP; activation, % at 11.4 µM; hit rate 0.079% among 340,000;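 active = activation above a cutoff set at the mean over all compounds plus 3 SD, cut at about 18% in these data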;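 note: higher means more holoenzyme dissociation and a rise in polarization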
NR2E3 agonist cf = NR2E3 (human) agonism, confirmation. cell-free NR2E3 corepressor release, TR-FRET, 5 h. activation (reported as inhibition), % at 3.98 µM. hit rate 39% among 360. shares compounds with NR2E3 ag-2; in the data active = activation above about 20%
PPARg-NCOR2 ctr = releases PPARgamma from NCOR2 in NR2E3 counter-screen | inhibition, % at 3.98 µM | hit rate 45% among 360 | shares compounds with NR2E3 ag-2 | TR-FRET PPARg-NCOR2 coregulator interaction, biochemical; in the data active = inhibition above about 20%;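 note: 0% = DMSO vehicle and 100% = wells without protein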
An asterisk follows results filed as active; x = no result given.

SMILES | NR2E3 ag-1 | NR2E3 ag-2 | PG9 Ab binder | Rev-erbA mod | PKA-R1A act | PKA-R2B activ | NR2E3 agonist cf | PPARg-NCOR2 ctr
CC(NC(=O)C1CC=CCC1C(=O)O)C1CC2CCC1C2 (configuration not stated) | -28 | 3 | 1 | 1 | -15 | 0 | x | x
COC(=O)Sc1nnc(-c2ccc(Br)cc2)o1 | x | 27* | x | x | x | x | 22* | 35*
O=[N+]([O-])c1nn(-c2ccc3c(c2)OCCO3)n(O)c1=Nc1ccc(Cl)cc1 | 86* | 6 | 0 | x | 3 | -6 | x | x
COC(=O)C1CN(CCc2ccccc2)CCS(=O)(=O)N1Cc1ccc(C(F)(F)F)cc1 (configuration not stated) | x | x | x | 4 | x | x | x | x
COCc1cn(-c2ccc3c(c2)[C@@]2(CC(=O)N(C)C2c2ccccc2)C(=O)N3CC(C)C)nn1 (some centres not stated) | x | x | x | 7 | x | x | x | x
N#CCC(N)=C(C#N)C#N | -27 | 26* | 0 | 2 | -7 | -3 | 0 | 8
O=C(O)CCCN1C(=O)/C(=C/C=C/c2ccco2)SC1=S | -12 | 32* | -3 | -10 | -5 | -5 | -6 | 20*
CC(C)n1c2ccccc2c2nnc(SCC(=O)Nc3ccccc3C(=O)O)nc21 | -11 | 26* | 8 | -4 | -6 | -2 | 7 | 13
CCCCNS(=O)(=O)CC1NCc2ccc(C)cc21 (configuration not stated) | x | x | x | -4 | x | x | x | x
CC1NC(=O)NC1CCCCCC(=O)Nc1ccc(F)c(Cl)c1 (configuration not stated) | -4 | 90* | -1 | -3 | 0 | -6 | 88* | 91*
S=C(c1ccc(-c2cccc(Cl)c2)o1)N1CCCCC1 | -149 | 30* | 1 | 4 | 6 | 8 | 17 | 11
O=C(Nc1c(-c2ccc(F)cc2)nc2ncccn12)C1CC1 | x | x | x | 1 | x | x | x | x
COc1ccc(C(c2c(C)[nH]n(-c3ccccc3)c2=O)c2c(C)[nH]n(-c3ccccc3)c2=O)cc1OC | -16 | 30* | -2 | 1 | -3 | -2 | -12 | 39*
O=C(O)CC(C(=O)O)N1C(=O)/C(=C/C=C/c2ccco2)SC1=S (configuration not stated) | -45 | 39* | -3 | 5 | 7 | 5 | 36* | -6
CCN(C(=O)c1cc2c(=O)[nH]c3ccc(C)cc3c2s1)c1cccc(C)c1 | -2 | -1 | 0 | 8 | -12 | 2 | x | x
COc1ccc(C(CNC(=O)COc2cccc(C(F)(F)F)c2)N2CCCC2)cc1 (configuration not stated) | 5 | 32* | 0 | 2 | -13 | -1 | 0 | -6
COc1ccc(/C=C2\SC(=S)N(CCC(=O)Nc3ccccc3C(=O)O)C2=O)cc1 | -23 | 2 | -2 | -12 | -4 | -3 | x | x
CS(=O)(=O)c1ccc2nc(NC(=O)C3=NN(c4ccccc4)C(=O)CC3)sc2c1 | -4 | -1 | -2 | 2 | -1 | 8 | x | x
C/C(=N\Nc1nc(-c2ccccn2)nc2ccccc12)c1ccc(F)cc1 | -3 | 2 | x | x | -10 | -13 | x | x
N#CC(=Cc1ccc(O)cc1)C(N)=C(C#N)C#N | -8 | 23* | -1 | 1 | -4 | -3 | -4 | 6
CCOC(=O)CCCc1sc(N)nc1-c1[nH]c(=O)[nH]c1C | -16 | 48* | x | x | -1 | -4 | 12 | -3
C=CCn1c(NS(=O)(=O)c2ccccc2)c(S(=O)(=O)c2ccc(C)cc2)c2nc3ccccc3nc21 | 12 | 44* | -2 | -2 | -1 | -7 | 10 | 88*
O=C(C1=C(O)C(=O)N(CCCn2ccnc2)C1c1ccccc1)c1ccco1 (configuration not stated) | -8 | 32* | x | x | -7 | 5 | 6 | -1
COc1ccc(C(C)=O)cc1CSc1nnc(-c2ccc(Cl)cc2)n1-c1ccccc1 | -10 | 2 | -1 | -4 | -13 | -8 | x | x
Cc1ccc(NC(=O)CCCCCC2NC(=O)NC2C)cc1 (configuration not stated) | -19 | 87* | x | -3 | -9 | -11 | 90* | 92*
SMILES | NR2E3 ag-1 | NR2E3 ag-2 | PG9 Ab binder | Rev-erbA mod | PKA-R1A act | PKA-R2B activ | NR2E3 agonist cf | PPARg-NCOR2 ctr
N#CC1=C(N)SC(N)=C(C#N)C1c1c(Cl)cccc1Cl | -7 | 40* | -1 | 1 | -13 | -3 | 3 | 26*
COc1cc(C2C(C(=O)c3cc4ccccc4o3)=C(O)C(=O)N2c2cc(C)on2)cc(OC)c1OC (configuration not stated) | -6 | 30* | 2 | -2 | -9 | 0 | 35* | 34*
CS(=O)(=O)N1c2ccccc2C[C@H]1Cc1cc2ccccc2o1 | x | x | x | 9 | x | x | x | x
Cc1ccc(CSCCNC(=O)c2ccc(N(C)S(=O)(=O)c3ccccc3)cc2)cc1 | 25 | 22* | -1 | -3 | 8 | -10 | -10 | 4
S=C(Nc1ccccc1)OC1CCC12CCC(c1ccccc1)CC2 (configuration not stated) | x | x | x | 4 | x | x | x | x
CCOC(=O)C1=C(C(=O)OCC)C2N(Cc3ccc(Br)cc3)c3ccccc3[C@@]23C[C@@H](C(=O)OC)N(S(=O)(=O)c2cccs2)C3=N1 (some centres not stated) | x | x | 2 | -3 | x | x | x | x
COC(=O)c1ccc(C2C(C(=O)c3cc4ccccc4o3)=C(O)C(=O)N2c2cc(C)on2)cc1 (configuration not stated) | -9 | 23* | 4 | 3 | -18 | -1 | 32* | 27*
C#CCN1CC(N(C)CCOC(=O)c2cc(C)cc(C)c2)CS1(=O)=O (configuration not stated) | x | x | x | 0 | x | x | x | x
CCOc1ccc2c(c1)nc(SCC(=O)c1cccs1)n2C | -19 | -2 | -3 | 0 | 3 | 10 | x | x
CCc1cccc(NC(=O)CCCCCC2NC(=O)NC2C)c1 (configuration not stated) | -7 | 86* | -3 | -6 | 4 | 2 | 90* | 92*
N#Cc1ccc(C(=O)Oc2coc(CSc3ncccn3)cc2=O)cc1 | x | x | x | 0 | x | x | x | x
Cc1ccc(C2C(C#N)=C(N)SC(N)=C2C#N)o1 | x | 32* | x | x | x | x | 24* | 35*
O=Cc1ccc(OCC(=O)NC(=O)NC2CCCCC2)cc1 | -45 | 0 | 3 | 2 | -11 | -18 | x | x
COC(=O)c1cc2c(c3c4cc(OC)ccc4n(S(=O)(=O)c4cccc(C)c4)c13)C(=O)N(C)C2 | x | x | 0 | -1 | x | x | x | x
